Hit rate of the full screen: of about 220,000 compounds, about 440 (0.2%) were called active.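 The calls were made as follows: active = inhibition above the campaign mean of all tested compounds plus 3 SD (cut at about 14% in these data); inactive = the rest.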 The list comes from a sample in which actives are over-represented; it also holds similar structures and randomly drawn compounds.
Molecular target: Serine hydrolase RBBP9 (Homo sapiens) (UniProt O75884)
Experiment: blockers of RBBP9 serine hydrolase labeling – biochemical, fluorescence polarization, FP-Rh probe, HTS, primary screen (AID 1515)
Conditions: recombinant RBBP9, FP-Rh probe fluorescence polarization; at 7.94 µM; stronger effect = higher value
Summary of the method: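 Measured by – fluorescence polarization · Test system – RBBP9 protein · Input – 2.5 µM RBBP9 dispensing solution, before mixing · Measure – percent inhibition from mP, scaled between DMSO and no-protein wells · Benchmarks – DMSO-treated enzyme wells and wells lacking RBBP9 · Times – preincubation 30 min plus labeling 45 min at 25 °C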

Sequence of Serine hydrolase RBBP9 (Homo sapiens) (O75884 whole entry, looked up): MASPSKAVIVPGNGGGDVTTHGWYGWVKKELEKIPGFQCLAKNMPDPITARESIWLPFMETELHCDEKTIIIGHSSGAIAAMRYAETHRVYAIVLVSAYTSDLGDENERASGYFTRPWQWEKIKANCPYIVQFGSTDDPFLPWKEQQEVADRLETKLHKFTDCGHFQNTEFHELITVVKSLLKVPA

inhibition, active:
COc1cc(C2C(C(=O)OCCC#N)=C(C)NC3=C2S(=O)(=O)c2ccccc23)cc(OC)c1OC (stereo not given) 21.6%
CCc1ccccc1NC1c2ccccc2C(=O)N1c1cccnc1 (stereo not given) 19.1%
COc1ccc(-n2nnnc2SCc2nc(N)nc(N3CCOCC3)n2)cc1 14.8%
COc1cccc(NC(=O)c2ccc3c(SCC(=O)O)c4c(nc3c2)CCCC4)c1 14.3%
COCCN(Cc1nc(-c2ccc(C(F)(F)F)cc2)no1)C(C)C 15%
COc1cc(/C=N/NC(=O)Nc2ccccc2)ccc1OCCOc1ccccc1C 65.1%
Cc1ccnc(-n2sc3ccccc3c2=O)n1 43.2%
Cc1cc(F)ccc1S(=O)(=O)N1CCCOC1CNC(=O)C(=O)NCCC1=CCCCC1 (stereo not given) 44.9%
Cc1ccc(NC(=O)CN2CCC(C(N)=O)CC2)cc1[N+](=O)[O-] 28.6%
CCC(=O)c1ccc(OCC(O)CN2CCN(c3cccc(C(F)(F)F)c3)CC2)cc1 (stereo not given) 17.3%
CCOc1ccc2[nH]c(=O)c(C(c3nnnn3CCOC)N3CCOCC3)cc2c1 (stereo not given) 15.5%
COc1ccc2c(c1)C(C)=CC(C)(C)N2C(=O)Nc1ccccc1 14.3%

inhibition, inactive:
CC1CCC(NS(=O)(=O)c2ccc3c(c2)n(C)c(=O)c(=O)n3C)CC1 (stereo not given) -2.22%
Cc1cc([N+](=O)[O-])nn1CC(=O)Nc1ccc(Cc2ccncc2)cc1 -7.35%
COc1ccccc1NC(=O)C1=C(C)NC(=O)NC1c1ccc(C)s1 (stereo not given) -5.66%
CCn1c(CNC(=O)c2ccccc2)nnc1SCC(=O)N1CCN(c2ccccc2)CC1 -8.71%
COc1cccc(N(Cc2nnc3n2CCCCC3)C(=O)Nc2ccccc2F)c1 -3.77%
COc1cc(/C=C2/C(=O)ON=C2C)ccc1OCc1cccc(F)c1 -10.5%
CC(C)Oc1ccc(CCC(=O)NNC(=S)NCc2ccccc2)cc1 -2.85%
Cc1ccc(S(=O)(=O)/N=C(\CN2CCOCC2)N2CCOCC2)cc1 5.6%
O=C(CCC1CCCN(Cc2ccc(O)c(Cl)c2)C1)NCc1ccccc1F (stereo not given) -3.09%
O=C(NCc1ccccc1Cl)NC(=O)c1csc([N+](=O)[O-])c1 2.74%
CCOc1ccccc1N(CC(=O)NC1CCCCC1)C(=O)CCCC(=O)Nc1ccccn1 -3.56%
COc1cccc(NCCC(=O)c2cccc([N+](=O)[O-])c2)c1 -8.98%
Cc1ccc(-c2nc(C)sc2CC(=O)O)cc1 -5.14%
COc1ccc(/C=C(\C#N)C(=O)ONC2=NCCCCC2)cc1 -9.38%
Cc1ccc(C(C(=O)NC2CCCC2)N(Cc2ccco2)C(=O)CCC(=O)Nc2ccccn2)cc1 (stereo not given) -4.24%
O=C1CN(C(=O)CN2C(=O)NC3(CCCCC3)C2=O)c2ccccc2N1 -4.87%
CC[n+]1c(C)n(-c2ccccc2)c2ccc(NC(C)=O)cc21 -7.36%
CN(C)c1nnnn1-c1ccc(Cl)cc1 3.3%
O=c1c2ccccc2nc2n1C(CSCc1cccc(C(F)(F)F)c1)CS2 (stereo not given) -8.83%
CC(=O)Nc1nc(C)c(-c2csc(Nc3ccc(S(N)(=O)=O)cc3)n2)s1 -4.68%
CCOC(=O)N1CCN(C(=S)Nc2ccc(C)cc2C)CC1 -5.94%
CN1CCN(CC(=O)Nc2cccc([N+](=O)[O-])c2)CC1 7.61%
COCCn1nnnc1C(c1cc2ccc(OC)cc2[nH]c1=O)N1CCc2ccccc2C1 (stereo not given) 5.71%
CCCCCc1nnc(NC(=O)c2ccc(=O)n(C)n2)s1 -7.4%
O=C(c1ccc(F)cc1)N1CCC(n2nnc3ccccc32)CC1 1.82%
O=C(c1c(Cl)cccc1Cl)N1CCN(c2cccc3[nH]ccc23)CC1 -7.2%
CC1=CC(C)(C)N(C(=O)CSc2nnc(-c3ccccc3)o2)c2ccc(C)cc21 -8.58%
CSc1ccccc1NC(=O)CN(C)CC(=O)Nc1ccc(Cl)cc1[N+](=O)[O-] 6.47%
Cc1c(CCO)sc[n+]1CC(=O)OC12CC3CC(CC(C3)C1)C2 6.14%
N#Cc1c(NC(=O)C2CC(Cl)=CCC2C(=O)O)sc2c1CCCCC2 (stereo not given) -6.51%
O=[N+]([O-])c1ccc(N2CCN(c3ccc(O)cc3)CC2)c(Cl)c1 -8.4%
CC1(C)CC2CC(C)(CN2c2ncnc3ccc(Br)cc23)C1 (stereo not given) -2.76%
O=C(NCC1CCCO1)C1CCN(C2CCN(C(=O)C3CCCCC3)CC2)CC1 (stereo not given) -1.77%
CCC(=O)Nc1c(C)n[nH]c1C -4.5%
CCC(CC)c1nnc(NC(=O)/C=C/c2ccco2)s1 -5.03%
Cc1ccc(Sc2ccncc2S(N)(=O)=O)cc1 -3.25%
Cc1occc1C(=O)N1CCCc2ccccc21 7.03%
Oc1ccc(N=Cc2c(O)ccc3ccccc23)cc1 5.11%
COc1ccccc1P(=O)(c1ccccc1)c1ccccc1NC(C)=O (stereo not given) 4.53%
Cc1ccc(-c2cc(C(F)(F)F)n3nc(C(=O)N4CCCC4)cc3n2)cc1 -1.99%
C#CCOCCOCCOCCNc1nc(N2CCN(C(=O)[C@H](C(C)C)n3cc(CCO)nn3)CC2)nc(N2CCN(C(=O)[C@H](C(C)C)n3cc(CCO)nn3)CC2)n1 -3.79%
Cc1cc(NC(=O)CSc2nccn2-c2ccc([N+](=O)[O-])cc2)no1 -5.53%
Cc1nc(SCC(=O)N2CC(=O)Nc3ccccc32)c2c(C)c(C)sc2n1 -7.82%
Cc1ccc(CS(=O)(=O)CCC(=O)NC2CC2)cc1 -3.2%
Cc1c(NC(=O)CCC2CCCCC2)cc(C(=O)N2CCOCC2)cc1[N+](=O)[O-] 7.08%
CCN1CCc2nc(NC(=O)c3cc(F)c(F)cc3Cl)sc2C1 -0.19%
COc1ccc([C@H]2[C@H](C(C)=O)N3N=Cc4ccccc4C3C23C(=O)OC(C)(C)OC3=O)cc1 (stereo not given in full) 0.49%
O=C(NNC1CC(=O)N(c2cccc(Cl)c2)C1=O)c1cccnc1 (stereo not given) -9.81%
Cc1ccc(C)c(S(=O)(=O)N2CCN(CC(=O)Nc3ccc([N+](=O)[O-])cc3)CC2)c1 -5.91%
Cc1cccc(C)c1Nc1c(-c2ccccc2O)nc2ncccn12 4.64%
CCC(=O)c1ccc(OCC(O)CN2CC(C)OC(C)C2)cc1 (stereo not given) -8.04%
O=C1CC(c2ccccc2)=NN1c1ccc([N+](=O)[O-])cc1 -12.2%
O=C(CNc1ccc(F)cc1F)NC(=O)NCc1ccco1 5.92%
CCN1C(=O)/C(=C\N2CCOCC2)SC1=S -5.07%
Cc1ccc(-c2nc(C#N)c(NCCCn3ccnc3)o2)cc1 -5.98%
CC(C)N(Cc1nc(-c2ccc3c(c2)OCO3)no1)CC1CCC(=O)N1 (stereo not given) -10.1%
Cc1cc(/C=C(/C#N)C(=O)Nc2ccc(Cl)cc2)c(C)n1-c1cccnc1 -4.94%
CN1CCNC(=O)C1CC(=O)N1CC=C(c2ccc(F)cc2)CC1 (stereo not given) 1.72%
Cc1ccc2nc(SCc3cn4c(C)cc(C)nc4n3)[nH]c2c1 -9.49%
Cc1onc(-c2ccccc2Cl)c1C(=O)OCC(=O)c1ccccc1 -7.59%
COc1ccc2c(c1)CC[C@@H]1[C@@H]2CC[C@]2(C)C(=O)CC[C@@H]12 -1.04%
Cc1ccc(-c2cc(C(=O)NCC3CCCO3)c3ccccc3n2)o1 (stereo not given) -0.54%
O=C(O)c1ccccc1-c1ccccc1C(=O)Nc1nccs1 -2.01%
COc1ccc(-c2nnn(Cc3nc(N)nc(N4CCCCC4)n3)n2)cc1 -9.6%
Cc1cccc(C)c1NC(=O)C1CCCN1C(=O)OC(C)(C)C (stereo not given) -5.32%
CC(C)(C)C1CCC(C(=O)Nc2cccnc2)CC1 (stereo not given) -3.33%
CCOC(=O)c1ccc(N=C2SC(C(=O)NC)CC(=O)N2CCc2ccccc2)cc1 (stereo not given) -5.9%
COc1cccc(-c2nn(-c3ccccc3)cc2/C=C(\C#N)C(=O)NCCCn2ccnc2)c1 -15%
CCOc1ccc2nc(NCCNC(=O)C(C)(C)C)c(C)cc2c1 -3.3%
COC(=O)C1=C(C)N(C)C(=O)NC1c1ccc([N+](=O)[O-])o1 (stereo not given) 4.8%
O=c1nc(N/N=C/c2ccco2)cn[nH]1 -3.99%
O=C(CSc1nnc(SCc2ccc(Cl)cc2)s1)N/N=C/c1ccccc1Cl -7.13%
Oc1cccc2ccc(/C=C/c3ccc(Br)s3)nc12 -6.67%
O=S(=O)(NC1CC1)c1ccc2c3c(cccc13)CC2 -3.01%
O=C(CSCc1ccccc1)N1CCc2ccccc21 -3.54%
Cc1nnc(SC(C(=O)Nc2cc(Cl)cc(Cl)c2)c2ccccc2)[nH]c1=O (stereo not given) -10.7%
O=C(O)Cc1sc(-c2ccc(C(=O)O)cc2)nc1-c1ccccc1 -2.34%
C=CCn1c(COc2ccccc2F)nnc1SCC(=O)N1CC(=O)Nc2ccccc21 -3.31%
Cc1cc(CO)nn1-c1ccc([N+](=O)[O-])cc1 -1.67%
Brc1ccc(-c2n(-c3ccccn3)c3ccccc3[n+]2-c2ccccn2)cc1 0.06%
COc1cc2c(cc1OC)CC1(CCCCC1)N=C2 -7.64%
Cn1c(CSCC(=O)Nc2ccccc2)nnc1SCc1ccccc1 1.33%
COC(=O)CC(=O)N1CCN(c2ccc(Cl)c(Cl)c2)CC1 0.17%

Source: PubChem BioAssay AID1515 (The Scripps Research Institute Molecular Screening Center, 2009)
